Measured values taken from the M2OR odorant receptor database.
Changes are numbered by the printed parent chain.

What was measured:
Conditions in all cases: stereoisomer not certain
UniProt Q7TR71 = biological target: T1, UniProt Q7TR71
T1 sequence (whole entry): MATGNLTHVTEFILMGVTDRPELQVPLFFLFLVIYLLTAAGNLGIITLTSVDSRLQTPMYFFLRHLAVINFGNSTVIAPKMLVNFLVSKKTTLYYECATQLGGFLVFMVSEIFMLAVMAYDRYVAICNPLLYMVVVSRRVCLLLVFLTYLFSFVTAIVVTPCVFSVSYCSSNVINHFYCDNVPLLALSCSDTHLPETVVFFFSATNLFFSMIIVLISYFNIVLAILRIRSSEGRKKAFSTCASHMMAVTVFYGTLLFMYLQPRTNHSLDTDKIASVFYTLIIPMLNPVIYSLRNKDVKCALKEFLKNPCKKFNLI
How it was run: (§1)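 Assay methods differ from source to source, frequently being transient luciferase assays in mammalian cell lines. For each receptor–molecule pair, the label responsive (active) applies when the original authors judged the measured signal statistically different from baseline, and non-responsive (inactive) applies otherwise.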

UniProt Q7TR79 = biological target: T2, UniProt Q7TR79
T2 sequence (whole entry): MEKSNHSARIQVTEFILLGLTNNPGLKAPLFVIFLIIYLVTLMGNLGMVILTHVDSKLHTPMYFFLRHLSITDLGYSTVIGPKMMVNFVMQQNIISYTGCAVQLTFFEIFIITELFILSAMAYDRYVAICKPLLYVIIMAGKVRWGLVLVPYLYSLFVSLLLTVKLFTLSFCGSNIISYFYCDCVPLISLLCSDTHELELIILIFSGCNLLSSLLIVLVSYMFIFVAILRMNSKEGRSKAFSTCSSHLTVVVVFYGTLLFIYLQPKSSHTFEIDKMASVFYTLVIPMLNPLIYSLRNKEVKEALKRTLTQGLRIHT
How it was run: as §1

UniProt Q7TRA3 = biological target: T3, UniProt Q7TRA3
T3 sequence (whole entry): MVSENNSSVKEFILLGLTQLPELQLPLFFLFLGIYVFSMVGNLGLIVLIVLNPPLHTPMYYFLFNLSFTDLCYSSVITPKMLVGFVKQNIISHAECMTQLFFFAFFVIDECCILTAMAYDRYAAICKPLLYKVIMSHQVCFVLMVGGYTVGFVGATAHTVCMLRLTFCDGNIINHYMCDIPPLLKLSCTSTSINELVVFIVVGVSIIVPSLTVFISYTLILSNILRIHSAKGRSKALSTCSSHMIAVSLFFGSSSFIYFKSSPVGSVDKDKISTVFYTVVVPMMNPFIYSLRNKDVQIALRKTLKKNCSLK
How it was run: as §1

UniProt Q7TRE4 = biological target: T4, UniProt Q7TRE4
T4 sequence (whole entry): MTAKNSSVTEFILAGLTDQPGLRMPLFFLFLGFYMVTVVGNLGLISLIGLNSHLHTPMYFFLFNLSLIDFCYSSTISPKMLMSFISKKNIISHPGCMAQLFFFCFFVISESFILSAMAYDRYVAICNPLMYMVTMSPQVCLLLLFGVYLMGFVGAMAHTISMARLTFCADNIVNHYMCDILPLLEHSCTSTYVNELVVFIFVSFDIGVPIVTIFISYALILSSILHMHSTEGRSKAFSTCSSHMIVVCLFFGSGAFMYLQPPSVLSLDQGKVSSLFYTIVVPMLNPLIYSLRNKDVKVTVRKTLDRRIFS
How it was run: as §1

UniProt Q7TRW1 = biological target: T5, UniProt Q7TRW1
T5 sequence (whole entry): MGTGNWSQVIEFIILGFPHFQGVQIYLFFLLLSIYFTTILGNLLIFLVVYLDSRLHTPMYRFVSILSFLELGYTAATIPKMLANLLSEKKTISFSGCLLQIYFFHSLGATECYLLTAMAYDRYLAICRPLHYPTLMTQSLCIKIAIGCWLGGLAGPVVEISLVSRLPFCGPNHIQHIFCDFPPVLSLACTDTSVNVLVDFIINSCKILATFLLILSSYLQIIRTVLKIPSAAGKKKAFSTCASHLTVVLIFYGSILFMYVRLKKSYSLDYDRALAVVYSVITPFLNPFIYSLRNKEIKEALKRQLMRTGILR
How it was run: as §1

UniProt Q7TRX0 = biological target: T6, UniProt Q7TRX0
T6 sequence (whole entry): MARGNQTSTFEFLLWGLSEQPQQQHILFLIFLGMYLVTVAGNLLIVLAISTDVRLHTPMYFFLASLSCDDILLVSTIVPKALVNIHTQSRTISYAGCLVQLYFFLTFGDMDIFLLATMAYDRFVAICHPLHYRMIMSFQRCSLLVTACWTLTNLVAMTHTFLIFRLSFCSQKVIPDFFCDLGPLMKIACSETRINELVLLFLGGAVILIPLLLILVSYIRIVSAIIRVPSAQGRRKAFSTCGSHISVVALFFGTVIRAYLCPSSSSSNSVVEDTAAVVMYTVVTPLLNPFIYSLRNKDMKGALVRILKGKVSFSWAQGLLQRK
How it was run: as §1

UniProt Q8VEU7 = biological target: T7, UniProt Q8VEU7
T7 sequence (whole entry): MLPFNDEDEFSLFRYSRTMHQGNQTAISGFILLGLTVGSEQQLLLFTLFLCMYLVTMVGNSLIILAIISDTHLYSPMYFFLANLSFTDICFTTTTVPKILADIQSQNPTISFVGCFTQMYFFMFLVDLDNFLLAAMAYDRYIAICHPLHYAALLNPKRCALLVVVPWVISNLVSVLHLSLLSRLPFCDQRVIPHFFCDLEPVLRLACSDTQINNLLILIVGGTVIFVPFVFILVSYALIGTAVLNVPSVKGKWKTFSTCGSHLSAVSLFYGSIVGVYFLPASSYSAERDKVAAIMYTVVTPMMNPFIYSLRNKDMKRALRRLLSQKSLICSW
How it was run: as §1

UniProt Q8VF05 = biological target: T8, UniProt Q8VF05
T8 sequence (whole entry): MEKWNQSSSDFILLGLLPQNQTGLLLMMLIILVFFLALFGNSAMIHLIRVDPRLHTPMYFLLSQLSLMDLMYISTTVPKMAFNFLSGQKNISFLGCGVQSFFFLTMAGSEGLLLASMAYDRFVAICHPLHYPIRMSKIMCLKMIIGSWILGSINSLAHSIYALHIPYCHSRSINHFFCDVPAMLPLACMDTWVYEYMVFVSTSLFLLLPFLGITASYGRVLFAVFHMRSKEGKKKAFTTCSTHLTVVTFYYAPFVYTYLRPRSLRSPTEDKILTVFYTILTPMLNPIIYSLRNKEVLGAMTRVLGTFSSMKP
How it was run: as §1

UniProt Q7TRM0 = biological target: T9, UniProt Q7TRM0
T9 sequence (whole entry): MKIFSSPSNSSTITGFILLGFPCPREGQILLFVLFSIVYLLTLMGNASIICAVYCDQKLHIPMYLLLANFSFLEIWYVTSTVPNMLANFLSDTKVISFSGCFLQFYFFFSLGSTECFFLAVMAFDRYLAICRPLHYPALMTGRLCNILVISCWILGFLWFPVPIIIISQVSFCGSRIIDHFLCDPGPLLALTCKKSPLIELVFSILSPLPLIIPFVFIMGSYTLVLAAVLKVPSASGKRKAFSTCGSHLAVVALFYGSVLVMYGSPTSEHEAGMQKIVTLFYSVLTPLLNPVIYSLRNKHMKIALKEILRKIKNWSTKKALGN
How it was run: as §1

UniProt Q7TRN9 = biological target: T10, UniProt Q7TRN9
T10 sequence (whole entry): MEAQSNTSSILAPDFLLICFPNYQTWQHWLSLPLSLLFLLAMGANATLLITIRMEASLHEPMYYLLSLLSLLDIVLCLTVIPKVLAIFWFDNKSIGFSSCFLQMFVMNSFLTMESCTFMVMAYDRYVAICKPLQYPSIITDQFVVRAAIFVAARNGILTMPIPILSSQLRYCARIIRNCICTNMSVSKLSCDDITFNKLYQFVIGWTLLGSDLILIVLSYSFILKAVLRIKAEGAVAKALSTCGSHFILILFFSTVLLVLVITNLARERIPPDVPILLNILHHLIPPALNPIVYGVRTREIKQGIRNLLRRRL
How it was run: as §1

UniProt Q7TRR8 = biological target: T11, UniProt Q7TRR8
T11 sequence (whole entry): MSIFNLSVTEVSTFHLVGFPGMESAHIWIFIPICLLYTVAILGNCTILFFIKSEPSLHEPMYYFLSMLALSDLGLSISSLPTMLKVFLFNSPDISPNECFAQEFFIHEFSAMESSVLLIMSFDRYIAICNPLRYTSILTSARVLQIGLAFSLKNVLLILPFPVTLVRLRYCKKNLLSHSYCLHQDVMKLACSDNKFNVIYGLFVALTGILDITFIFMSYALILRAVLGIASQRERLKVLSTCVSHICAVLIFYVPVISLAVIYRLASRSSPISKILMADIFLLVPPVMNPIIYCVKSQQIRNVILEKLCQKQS
How it was run: as §1

UniProt Q7TRA1 = biological target: T12, UniProt Q7TRA1
T12 sequence (whole entry): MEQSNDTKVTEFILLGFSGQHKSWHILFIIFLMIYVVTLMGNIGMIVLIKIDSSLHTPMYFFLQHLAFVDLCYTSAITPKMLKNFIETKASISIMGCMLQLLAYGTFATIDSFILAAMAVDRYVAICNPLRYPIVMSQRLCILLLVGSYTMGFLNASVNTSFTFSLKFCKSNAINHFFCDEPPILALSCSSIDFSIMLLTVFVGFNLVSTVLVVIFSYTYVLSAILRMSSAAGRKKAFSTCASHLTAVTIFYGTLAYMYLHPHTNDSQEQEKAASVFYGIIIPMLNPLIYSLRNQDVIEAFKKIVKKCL
How it was run: as §1

UniProt Q7TRA2 = biological target: T13, UniProt Q7TRA2
T13 sequence (whole entry): T12 sequence (whole entry) with S18A, I86T, I94F, M95I, S112C, V208L, T219I, V221I, V305A
How it was run: as §1

UniProt Q7TRR7 = biological target: UniProt Q7TRR7
How it was run: as §1

Measured: odorant receptor agonist call

Sequence of UniProt Q7TRR7 (Q7TRR7 as listed by the source): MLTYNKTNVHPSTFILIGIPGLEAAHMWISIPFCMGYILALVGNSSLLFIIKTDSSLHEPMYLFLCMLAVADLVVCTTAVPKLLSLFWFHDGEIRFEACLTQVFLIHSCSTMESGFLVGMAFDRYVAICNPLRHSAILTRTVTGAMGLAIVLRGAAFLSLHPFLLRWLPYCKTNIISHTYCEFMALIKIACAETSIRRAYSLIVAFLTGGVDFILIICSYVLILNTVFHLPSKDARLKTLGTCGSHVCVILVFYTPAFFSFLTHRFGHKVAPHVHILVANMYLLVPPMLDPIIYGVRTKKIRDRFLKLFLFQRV

CC12CCC(CC1=O)C2(C)C (configuration not stated)
active: UniProt Q7TR71 | UniProt Q8VEU7
inactive: UniProt Q7TR79 | UniProt Q7TRA3 | UniProt Q7TRE4 | UniProt Q7TRW1 | UniProt Q7TRX0 | UniProt Q8VF05

CCCCC(=O)O
inactive: UniProt Q7TR71 | UniProt Q7TR79 | UniProt Q7TRA3 | UniProt Q7TRE4 | UniProt Q7TRM0 | UniProt Q7TRN9 | UniProt Q7TRR8 | UniProt Q7TRW1 | UniProt Q7TRX0 | UniProt Q8VEU7 | UniProt Q8VF05

CC(=O)OCc1ccccc1
inactive: UniProt Q7TR71 | UniProt Q7TR79 | UniProt Q7TRA3 | UniProt Q7TRE4 | UniProt Q7TRW1 | UniProt Q7TRX0 | UniProt Q8VEU7
active: UniProt Q8VF05

CCCCCCO
inactive: UniProt Q7TR71 | UniProt Q7TR79 | UniProt Q7TRA3 | UniProt Q7TRE4 | UniProt Q7TRN9 | UniProt Q7TRR8 | UniProt Q7TRW1 | UniProt Q7TRX0 | UniProt Q8VEU7 | UniProt Q8VF05

CC(=O)OCC=C(C)C
active: UniProt Q8VF05
inactive: UniProt Q7TR71 | UniProt Q7TR79 | UniProt Q7TRA3 | UniProt Q7TRE4 | UniProt Q7TRW1 | UniProt Q7TRX0 | UniProt Q8VEU7

CCCCCCCCC(=O)O
inactive: UniProt Q7TR71 | UniProt Q7TR79 | UniProt Q7TRA3 | UniProt Q7TRE4 | UniProt Q7TRM0 | UniProt Q7TRR7 | UniProt Q7TRW1 | UniProt Q7TRX0 | UniProt Q8VEU7 | UniProt Q8VF05
active: UniProt Q7TRA1 | UniProt Q7TRA2 | UniProt Q7TRN9 | UniProt Q7TRR8

CC(C)=CCCC(C)=CCO
inactive: UniProt Q7TR71 | UniProt Q7TR79 | UniProt Q7TRA3 | UniProt Q7TRE4 | UniProt Q7TRW1 | UniProt Q7TRX0 | UniProt Q8VEU7 | UniProt Q8VF05
